Assay results from ChEMBL document CHEMBL4382238, “Synthesis of isatin based N1-alkylated 3-β-C-glycoconjugated-oxopropylidene oxindoles as potent antiplasmodial agents” (Eur J Med Chem, 2019).

Columns and labels:
[1] = tested on: Plasmodium falciparum; assay: Antiplasmodial activity against chloroquine-resistant Plasmodium falciparum K1 asynchronous cultures infected in human erythrocytes after 72 hrs by SYBR green1 staining based fluorescence assay; format: functional, organism-based; details: K1, 72 h
In short: (§1)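 Parasites kept in human erythrocytes at 5% hematocrit in RPMI-1640 (HEPES) with 0.5% AlbuMaxII, 0.2% glucose, bicarbonate, 15 µM hypoxanthine, 37 °C CO2. Two-fold serial dilutions spanning […]; asynchronous culture at 0.8-1% parasitaemia, 1% haematocrit; 72 h, 37 °C. Lytic buffer with SYBR Green (1x final), 2 h dark, RT; Ex 485/Em 535 nm. IC50 from DNA signal versus drug-free controls; at least duplicate determinations.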

[2] = tested on: Plasmodium falciparum; assay: Antiplasmodial activity against chloroquine-sensitive Plasmodium falciparum 3D7 asynchronous cultures infected in human erythrocytes after 72 hrs by SYBR green1 staining based fluorescence assay; format: functional, organism-based; details: 3D7, 72 h; in short: as §1
[3] = Selectivity index, ratio of CC50 for African green monkey Vero cells to IC50 for chloroquine-sensitive Plasmodium falciparum 3D7 asynchronous cultures infected in human erythrocytes; format: toxicity, cell-based; details: read-out: Ratio CC50/IC50
[4] = Cytotoxicity against African green monkey Vero cells measured after 72 hrs by resazurin assay; format: cell-based; details: chlorocebus sabaeus
In short: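 VERO monkey kidney cells grown in MEM with 15% FBS under 5% CO2 at 37 °C. Cells exposed to serial drug dilutions for three days. 10% resazurin then added as viability marker. Fluorescence read at excitation 530 ± 25 nm and emission 590 ± 25 nm to calculate median cytotoxic concentration (CC50). Values are the average of at least duplicate determinations.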

[5] = Selectivity index, ratio of CC50 for African green monkey Vero cells to IC50 for chloroquine-resistant Plasmodium falciparum K1 asynchronous cultures infected in human erythrocytes; format: toxicity, cell-based; details: read-out: Ratio CC50/IC50

Row | Compound | IC50 [1] | IC50 [2] | selectivity ratio [3] | CC50 at 72 h [4] | selectivity ratio [5]
1 | CC(=O)OC[C@H]1O[C@@H](CC(=O)/C=C2\C(=O)N(Cc3cccc(C)c3)c3ccccc32)[C@H](OC(C)=O)[C@@H](OC(C)=O)[C@@H]1OC(C)=O | 0.3 µM | 0.53 µM | 137 | 72.5 µM | 242
2 | CCCCN1C(=O)C(O)(CC(=O)C[C@@H]2O[C@H](COC(C)=O)[C@@H](OC(C)=O)[C@H](OC(C)=O)[C@H]2OC(C)=O)c2ccccc21 (stereo partly drawn) | > 5 µM | > 5 µM |  |  | 
3 | CCCN1C(=O)/C(=C\C(=O)C[C@@H]2O[C@H](COC(C)=O)[C@@H](OC(C)=O)[C@H](OC(C)=O)[C@H]2OC(C)=O)c2cc(Cl)ccc21 | 0.4 µM | 1.18 µM | 81 | 95.5 µM | 239
4 | CCCN1C(=O)C(O)(CC(=O)C[C@@H]2O[C@H](COC(C)=O)[C@@H](OC(C)=O)[C@H](OC(C)=O)[C@H]2OC(C)=O)c2ccccc21 (stereo partly drawn) | > 5 µM | > 5 µM |  |  | 
5 | CC(=O)OC[C@H]1O[C@@H](CC(=O)CC2(O)C(=O)N(Cc3ccc(Br)cc3)c3ccc(Cl)cc32)[C@H](OC(C)=O)[C@@H](OC(C)=O)[C@@H]1OC(C)=O (stereo partly drawn) | 4.81 µM | > 5 µM |  |  | 
6 | CC(=O)OC[C@H]1O[C@@H](CC(=O)CC2(O)C(=O)N(Cc3cccc(C)c3)c3ccccc32)[C@H](OC(C)=O)[C@@H](OC(C)=O)[C@@H]1OC(C)=O (stereo partly drawn) | > 5 µM | > 5 µM |  |  | 
7 | CC(=O)OC[C@H]1O[C@@H](CC(=O)/C=C2\C(=O)N(Cc3ccc(Br)cc3)c3ccccc32)[C@H](OC(C)=O)[C@@H](OC(C)=O)[C@@H]1OC(C)=O | 0.8 µM | 0.23 µM | 333 | 76.5 µM | 95.7
8 | CCCCN1C(=O)/C(=C\C(=O)C[C@@H]2O[C@H](COC(C)=O)[C@@H](OC(C)=O)[C@H](OC(C)=O)[C@H]2OC(C)=O)c2ccccc21 | 1.84 µM | 2.61 µM | 48.1 | 126 µM | 68.2
9 | CC(=O)OC[C@H]1O[C@@H](CC(=O)/C=C2\C(=O)N(Cc3ccc(F)cc3)c3ccccc32)[C@H](OC(C)=O)[C@@H](OC(C)=O)[C@@H]1OC(C)=O | 1.19 µM | 0.47 µM | 253 | 119 µM | 100
10 | CCN(CC)CCCC(C)Nc1ccnc2cc(Cl)ccc12 (stereo not drawn) [CHLOROQUINE] |  |  |  | > 500 µM | 
11 | CC(=O)OC[C@H]1O[C@@H](CC(=O)/C=C2\C(=O)N(Cc3ccccc3)c3ccccc32)[C@H](OC(C)=O)[C@@H](OC(C)=O)[C@@H]1OC(C)=O | 0.29 µM | 0.77 µM | 92.4 | 71.2 µM | 245
12 | CC(=O)OC[C@H]1O[C@@H](CC(=O)CC2(O)C(=O)N(CCc3ccccc3)c3ccccc32)[C@H](OC(C)=O)[C@@H](OC(C)=O)[C@@H]1OC(C)=O (stereo partly drawn) | > 5 µM | > 5 µM |  |  | 
13 | CC(=O)OC[C@H]1O[C@@H](CC(=O)CC2(O)C(=O)N(Cc3ccc(F)cc3)c3ccccc32)[C@H](OC(C)=O)[C@@H](OC(C)=O)[C@@H]1OC(C)=O (stereo partly drawn) | > 5 µM | > 5 µM |  |  | 
14 | CC(=O)OC[C@H]1O[C@@H](CC(=O)CC2(O)C(=O)N(CCc3ccccc3)c3ccc(Cl)cc32)[C@H](OC(C)=O)[C@@H](OC(C)=O)[C@@H]1OC(C)=O (stereo partly drawn) | > 5 µM | > 5 µM |  |  | 
15 | CC(=O)OC[C@H]1O[C@@H](CC(=O)CC2(O)C(=O)N(Cc3ccccc3)c3ccc(Cl)cc32)[C@H](OC(C)=O)[C@@H](OC(C)=O)[C@@H]1OC(C)=O (stereo partly drawn) | > 5 µM | > 5 µM |  |  | 
16 | CC(=O)OC[C@H]1O[C@@H](CC(=O)/C=C2\C(=O)N(Cc3ccc(Br)cc3)c3ccc(Cl)cc32)[C@H](OC(C)=O)[C@@H](OC(C)=O)[C@@H]1OC(C)=O | 0.15 µM | 0.24 µM | 389 | 93.3 µM | 622

Row | Compound | IC50 [1] | IC50 [2] | selectivity ratio [3] | CC50 at 72 h [4] | selectivity ratio [5]
17 | CC(=O)OC[C@H]1O[C@@H](CC(=O)/C=C2\C(=O)N(CCc3ccccc3)c3ccccc32)[C@H](OC(C)=O)[C@@H](OC(C)=O)[C@@H]1OC(C)=O | 0.75 µM | 0.95 µM | 68.1 | 64.7 µM | 86.2
18 | CC(=O)OC[C@H]1O[C@@H](CC(=O)CC2(O)C(=O)N(Cc3cccc(C)c3)c3ccc(Cl)cc32)[C@H](OC(C)=O)[C@@H](OC(C)=O)[C@@H]1OC(C)=O (stereo partly drawn) | > 5 µM | > 5 µM |  |  | 
19 | CC(=O)OC[C@H]1O[C@@H](CC(=O)/C=C2\C(=O)N(Cc3ccccc3)c3ccc(Cl)cc32)[C@H](OC(C)=O)[C@@H](OC(C)=O)[C@@H]1OC(C)=O | 0.31 µM | 0.26 µM | 351 | 91.2 µM | 294
20 | CC(=O)OC[C@H]1O[C@@H](CC(=O)CC2(O)C(=O)Nc3ccccc32)[C@H](OC(C)=O)[C@@H](OC(C)=O)[C@@H]1OC(C)=O (stereo partly drawn) | > 5 µM | > 5 µM |  |  | 
21 | CC(=O)OC[C@H]1O[C@@H](CC(=O)/C=C2\C(=O)N(Cc3cccc(C)c3)c3ccc(Cl)cc32)[C@H](OC(C)=O)[C@@H](OC(C)=O)[C@@H]1OC(C)=O | 1.04 µM | 0.17 µM | 535 | 91 µM | 87.5
22 | CC(=O)OC[C@H]1O[C@@H](CC(=O)CC2(O)C(=O)N(Cc3ccc(F)cc3)c3ccc(Cl)cc32)[C@H](OC(C)=O)[C@@H](OC(C)=O)[C@@H]1OC(C)=O (stereo partly drawn) | 2.26 µM | 3.54 µM |  |  | 
23 | CC(=O)OC[C@H]1O[C@@H](CC(=O)/C=C2\C(=O)Nc3ccc(Cl)cc32)[C@H](OC(C)=O)[C@@H](OC(C)=O)[C@@H]1OC(C)=O | 2.52 µM | 2.68 µM | 45.5 | 122 µM | 48.4
24 | CC(=O)OC[C@H]1O[C@@H](CC(=O)CC2(O)C(=O)Nc3ccc(Cl)cc32)[C@H](OC(C)=O)[C@@H](OC(C)=O)[C@@H]1OC(C)=O (stereo partly drawn) | > 5 µM | > 5 µM |  |  | 
25 | CCCN1C(=O)C(O)(CC(=O)C[C@@H]2O[C@H](COC(C)=O)[C@@H](OC(C)=O)[C@H](OC(C)=O)[C@H]2OC(C)=O)c2cc(Cl)ccc21 (stereo partly drawn) | > 5 µM | > 5 µM |  |  | 
26 | CC(=O)OC[C@H]1O[C@@H](CC(=O)/C=C2\C(=O)Nc3ccccc32)[C@H](OC(C)=O)[C@@H](OC(C)=O)[C@@H]1OC(C)=O | > 5 µM | 4.27 µM | 29.8 | 127 µM | < 25.4
27 | CCCCN1C(=O)/C(=C\C(=O)C[C@@H]2O[C@H](COC(C)=O)[C@@H](OC(C)=O)[C@H](OC(C)=O)[C@H]2OC(C)=O)c2cc(Cl)ccc21 | 0.22 µM | 0.18 µM | 494 | 88.9 µM | 404
28 | CCCN1C(=O)/C(=C\C(=O)C[C@@H]2O[C@H](COC(C)=O)[C@@H](OC(C)=O)[C@H](OC(C)=O)[C@H]2OC(C)=O)c2ccccc21 | > 5 µM | 3.59 µM | 34.7 | 125 µM | < 24.9
29 | CC(=O)OC[C@H]1O[C@@H](CC(=O)/C=C2\C(=O)N(Cc3ccc(F)cc3)c3ccc(Cl)cc32)[C@H](OC(C)=O)[C@@H](OC(C)=O)[C@@H]1OC(C)=O | 0.25 µM | 0.32 µM | 335 | 107 µM | 429
30 | CC(=O)OC[C@H]1O[C@@H](CC(=O)CC2(O)C(=O)N(Cc3ccc(Br)cc3)c3ccccc32)[C@H](OC(C)=O)[C@@H](OC(C)=O)[C@@H]1OC(C)=O (stereo partly drawn) | > 5 µM | > 5 µM |  |  | 
31 | CCCCN1C(=O)C(O)(CC(=O)C[C@@H]2O[C@H](COC(C)=O)[C@@H](OC(C)=O)[C@H](OC(C)=O)[C@H]2OC(C)=O)c2cc(Cl)ccc21 (stereo partly drawn) | > 5 µM | > 5 µM |  |  | 
32 | CC(=O)OC[C@H]1O[C@@H](CC(=O)CC2(O)C(=O)N(Cc3ccccc3)c3ccccc32)[C@H](OC(C)=O)[C@@H](OC(C)=O)[C@@H]1OC(C)=O (stereo partly drawn) | > 5 µM | > 5 µM |  |  | 
